According to ChEMBL document CHEMBL1157026, “Novel antileishmanial chalconoids: synthesis and biological activity of 1- or 3-(6-chloro-2H-chromen-3-yl)propen-1-ones” (Eur J Med Chem, 2010):

What was measured:
[1] = system: Leishmania major; assay: Antileishmanial activity against Leishmania major MRHO/IR/75/ER promastigote infected in BALB/c mouse peritoneal macrophage after 24 hrs by MTT assay; assay type: functional, organism-based
In short: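 L. major vaccine strain MRHO/IR/75/ER, maintained by passage in BALB/c mice, grown on blood agar at 25 °C. Log-phase promastigotes at 2 × 10⁶/mL were put in phenol red-free RPMI 1640 with 10% FCS, 2 mM glutamine, pH ~7.2 and antibiotics, with serial drug dilutions, for 24 h at 25 °C. MTT (0.5 mg/mL) was added for 4 h at 37 °C; pellets were dissolved in DMSO and read on a plate reader. IC50 was determined.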

[2] = Cytotoxicity against BALB/c mouse peritoneal macrophage after 24 hrs by MTT assay; assay type: cell-based; conditions: peritoneal macrophage cell
In short: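 Mouse peritoneal macrophages were seeded at 2 × 10⁵ cells/well. After adherence, the medium was replaced with medium holding one concentration per compound. Plates were incubated 24 h at 37 °C in humidified 5% CO2. Controls got culture medium plus DMSO. Viability was read by MTT colorimetric assay.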

O=C(/C=C/C1=Cc2cc(Cl)ccc2OC1)c1ccccc1Cl
IC50 [1]: 1.22 µM | Activity [2]: Non-toxic

COc1cc(C(=O)/C=C/C2=Cc3cc(Cl)ccc3OC2)cc(OC)c1OC
IC50 [1]: 2.06 µM | Activity [2]: Non-toxic

Cc1ccc(/C=C/C(=O)C2=Cc3cc(Cl)ccc3OC2)cc1
IC50 [1]: 2.75 µM | Activity [2]: Non-toxic

O=C(/C=C/C1=Cc2cc(Cl)ccc2OC1)c1ccccc1F
IC50 [1]: 2.22 µM | Activity [2]: Non-toxic

COc1ccc(OC)c(/C=C/C(=O)C2=Cc3cc(Cl)ccc3OC2)c1
IC50 [1]: 3 µM | Activity [2]: Non-toxic

MEGLUMINE ANTIMONATE
Activity [2]: 40%

O=C(/C=C/c1ccccc1Br)C1=Cc2cc(Cl)ccc2OC1
IC50 [1]: 1.33 µM | Activity [2]: Non-toxic

O=C(/C=C/C1=Cc2cc(Cl)ccc2OC1)c1ccc(Cl)cc1Cl
IC50 [1]: 1.91 µM | Activity [2]: Non-toxic

COc1cccc(/C=C/C(=O)C2=Cc3cc(Cl)ccc3OC2)c1OC
IC50 [1]: 2.8 µM | Activity [2]: Non-toxic
